Experimental data published in ChEMBL document CHEMBL1153534, “Design and synthesis of androgen receptor antagonists with bulky side chains for overcoming antiandrogen resistance” (J Med Chem, 2009).
The source made the active and inactive calls. The rule behind the calls is not given here.

Legend:
[1] = tested on: PC-3; test: Antiandrogenic activity in human PC3 cells expressing androgen receptor W741C mutant assessed as inhibition of DHT-induced ARE-dependent transactivation at 1 uM after 24 hrs by luciferase reporter gene assay; type: cell-based
Outline: (§1)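 PC-3 cells, which lack endogenous AR, transiently transfected with plasmids expressing human AR (WT, T877A, W741C or H874Y) plus an ARE-driven MMTV-luc reporter. Cells were treated with or without 0.1 nM DHT. Firefly luciferase was standardized to a Renilla control and normalized to the 0.1 nM DHT signal. Mean ± sd.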

[2] = target: T1, Androgen receptor (Homo sapiens) (UniProt P10275); test: Activity in human PC3 cells expressing wild-type androgen receptor assessed as ARE-dependent transactivation at 0.1 uM after 24 hrs by luciferase reporter gene assay in absence of DHT; type: cell-based; details: PC-3; outline: as §1
T1 sequence (whole entry): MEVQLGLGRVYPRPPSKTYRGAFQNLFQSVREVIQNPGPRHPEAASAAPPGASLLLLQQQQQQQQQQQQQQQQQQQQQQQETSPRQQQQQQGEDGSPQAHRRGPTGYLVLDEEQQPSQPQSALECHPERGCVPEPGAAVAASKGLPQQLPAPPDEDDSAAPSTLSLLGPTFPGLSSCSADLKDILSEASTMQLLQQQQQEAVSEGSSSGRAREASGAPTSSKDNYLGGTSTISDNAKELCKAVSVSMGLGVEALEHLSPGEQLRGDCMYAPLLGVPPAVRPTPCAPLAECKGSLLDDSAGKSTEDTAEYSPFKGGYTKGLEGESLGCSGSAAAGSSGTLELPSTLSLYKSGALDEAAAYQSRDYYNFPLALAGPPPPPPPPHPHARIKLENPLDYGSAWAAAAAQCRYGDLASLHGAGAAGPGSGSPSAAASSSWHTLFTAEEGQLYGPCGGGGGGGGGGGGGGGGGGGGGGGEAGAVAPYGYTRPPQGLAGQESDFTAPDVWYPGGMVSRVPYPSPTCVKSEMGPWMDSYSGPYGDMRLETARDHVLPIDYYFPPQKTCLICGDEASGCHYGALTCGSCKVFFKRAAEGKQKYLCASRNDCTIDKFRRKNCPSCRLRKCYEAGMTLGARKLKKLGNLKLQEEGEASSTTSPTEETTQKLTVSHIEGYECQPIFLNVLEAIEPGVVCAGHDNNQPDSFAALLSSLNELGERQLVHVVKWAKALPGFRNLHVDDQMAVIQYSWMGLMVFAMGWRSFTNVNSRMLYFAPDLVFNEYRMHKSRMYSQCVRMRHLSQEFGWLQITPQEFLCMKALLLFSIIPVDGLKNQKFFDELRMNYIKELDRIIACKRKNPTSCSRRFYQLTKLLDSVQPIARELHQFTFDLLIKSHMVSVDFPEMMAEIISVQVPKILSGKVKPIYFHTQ

[3] = target: T2, Progesterone receptor (Homo sapiens) (UniProt P06401); test: Agonist activity at human PR B-form expressed in human PC3 cells assessed as receptor transactivation at 0.1 uM after 24 hrs by luciferase reporter gene assay; type: functional, cell-based; details: PC-3
T2 sequence (whole entry): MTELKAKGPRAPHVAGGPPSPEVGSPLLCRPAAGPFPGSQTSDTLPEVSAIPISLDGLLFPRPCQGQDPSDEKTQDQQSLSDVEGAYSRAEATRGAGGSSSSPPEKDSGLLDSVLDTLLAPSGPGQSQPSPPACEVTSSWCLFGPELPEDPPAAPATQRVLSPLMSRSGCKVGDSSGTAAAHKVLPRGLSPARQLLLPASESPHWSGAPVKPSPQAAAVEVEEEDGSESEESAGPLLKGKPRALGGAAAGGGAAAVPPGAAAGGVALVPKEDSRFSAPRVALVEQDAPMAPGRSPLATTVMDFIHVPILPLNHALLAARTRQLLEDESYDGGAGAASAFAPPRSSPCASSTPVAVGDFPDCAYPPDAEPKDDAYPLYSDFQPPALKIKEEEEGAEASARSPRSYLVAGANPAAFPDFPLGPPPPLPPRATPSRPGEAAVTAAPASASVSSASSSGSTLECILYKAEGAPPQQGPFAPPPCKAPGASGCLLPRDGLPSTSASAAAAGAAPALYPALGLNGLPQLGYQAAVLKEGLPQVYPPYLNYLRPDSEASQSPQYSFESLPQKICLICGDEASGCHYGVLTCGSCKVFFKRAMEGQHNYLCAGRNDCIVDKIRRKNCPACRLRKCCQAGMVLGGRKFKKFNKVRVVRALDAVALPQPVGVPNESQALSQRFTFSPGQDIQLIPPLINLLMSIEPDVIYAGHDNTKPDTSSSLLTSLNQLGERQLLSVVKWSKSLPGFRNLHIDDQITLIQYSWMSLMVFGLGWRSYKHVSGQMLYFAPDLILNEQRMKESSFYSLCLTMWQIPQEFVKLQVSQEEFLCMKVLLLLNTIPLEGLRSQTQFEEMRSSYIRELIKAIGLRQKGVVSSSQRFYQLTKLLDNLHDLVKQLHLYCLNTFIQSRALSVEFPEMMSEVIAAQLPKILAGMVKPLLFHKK
Outline: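 PC-3 cells carrying a luciferase reporter for transactivation by the human PR B form. Antagonist mode used 10 nM R5020 as the agonist. Agonist mode ran in the absence of R5020. Luciferase read-out.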

Activity [2]: inactive
Activity [3]: inactive
SMILES: COc1cc(/C=C(\C(=O)/C=C/C2=C(C)CCCC2(C)C)C(=O)/C=C/c2ccc(O)c(OC)c2)ccc1O
Activity [1]: Active
